Bioassay records (PubChem)
Only some compounds are listed: those with a hit (about 1.8% of all), similar ones and a draw of the others.
CSN deneddyl inh – inhibitors of CSN-mediated cullin deneddylation, primary screen, biochemical, fluorescence polarization, uHTS | COP9 signalosome complex subunit 5 (Homo sapiens), Q92905 | Purified CSN, SCF-Nedd8-OG deneddylation | inhibition, % at 12.5 µM | 360,000 tested, 0.38% active | AID 651999, 2013;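 active means pattern-corrected inhibition above about 35%, with an unprinted fluorescence ratio check between 0.5 and 1.5, limit read from the data, passing the limit was not always enough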;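 further: 0% = enzyme with substrate and 100% = substrate without enzyme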
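Schedule: reaction 90 min, room temperature / Assay system: HEK293T-derived human Csn5 enzyme / Input: Csn5 at 0.24 nM final / Measure: inhibition of Csn5 cleavage, % / Control set: substrate-only high control, full reaction low control / Technique: fluorescence polarization of the substrate / Buffer or medium: Tris/NaCl/DTT buffer, pH 7.5 / Reagent: SCFSkp2-Nedd8OG substrate at 10 nM final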
SENP1 inh – human SENP1 catalytic domain inhibitors, primary screen, biochemical, FRET, uHTS. inhibition, % at 10 µM. Sentrin-specific protease 1 (Homo sapiens), Q9P0U3. recombinant SENP1 catalytic domain, CyPet-SUMO1-YPet FRET cleavage. 360,000 tested, 0.21% active;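 active means inhibition at least 30% at 10 µM, raw YFP signal under a set limit, fluorescence ratio 0.5 to 1.5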;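 further: 0% = enzyme with DMSO and 100% = no enzyme wells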
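Controls: no-enzyme wells low, DMSO-plus-enzyme wells high control. Test system: human recombinant His6-tagged SENP1 catalytic domain enzyme. Reagent: SFCypet-SUMO1-SFYpet FRET protein substrate, 25 nM final. Doses: one dose per compound, 10 µM, 0.5% DMSO. Detection: FRET, CFP and YFP emission. Timing: 50 min reaction at room temperature.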
HNF4A DNA FP – change in binding of human HNF4A to DNA, primary screen, biochemical, fluorescence polarization, FITC-DNA; Hepatocyte nuclear factor 4-alpha (Homo sapiens), P41235; 1 h; activity change, % at 10 µM; 360,000 tested, 0.3% active; in the data active means activity change above about 30%, passing the limit was not always enough
Target sequence (P41235 whole entry, looked up): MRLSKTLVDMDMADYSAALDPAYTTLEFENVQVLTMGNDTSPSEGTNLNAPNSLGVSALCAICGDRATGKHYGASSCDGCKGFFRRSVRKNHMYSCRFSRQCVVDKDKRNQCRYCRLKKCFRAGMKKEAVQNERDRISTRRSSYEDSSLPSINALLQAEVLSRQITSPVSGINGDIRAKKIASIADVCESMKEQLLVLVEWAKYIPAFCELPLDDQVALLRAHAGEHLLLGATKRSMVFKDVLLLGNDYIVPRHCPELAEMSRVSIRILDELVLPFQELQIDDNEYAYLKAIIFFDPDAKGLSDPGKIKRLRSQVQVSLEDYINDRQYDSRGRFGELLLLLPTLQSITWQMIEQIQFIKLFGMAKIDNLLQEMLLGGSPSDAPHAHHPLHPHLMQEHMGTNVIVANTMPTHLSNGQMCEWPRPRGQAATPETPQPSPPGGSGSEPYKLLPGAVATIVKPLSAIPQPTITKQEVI
TPT1 inhibitor – Candida albicans TPT1 enzyme inhibitors, primary screen, biochemical, fluorescence polarization. 300,000 tested, 0.81% active. AID 1962, 2009. recombinant caTPT1, FP RNA substrate dephosphorylation. inhibition, % at 5 µM;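 active means inhibition above the mean of all tested compounds plus 3 SD, set per screening campaign, cut at about 24% in these data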;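 further: plate controls were DMSO alone for no effect and ferristatin control at 100 nM for full effect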
SUMO HTRF inh – inhibitors of in vitro SUMOylation cascade, primary screen, biochemical, HTRF, uHTS | inhibition, % at 35 µM | 290,000 tested, 0.36% active | HTRF SUMOylation assay, SAE1/SAE2 + UBC9; in the data active means inhibition above about 50%, passing the limit was not always enough
Rpn11 inh – Rpn11 (PSMD14) deubiquitinase inhibitors, primary screen, biochemical, fluorescence polarization, uHTS | 26S proteasome non-ATPase regulatory subunit 14 (Homo sapiens), O00487 | human 26S proteasome, Ub4-pepOG fluorescence polarization; 20S core pre-blocked with epoxomicin | calls only at 20 µM | 360,000 tested, 0.59% active | AID 588493, 2011;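 active means inhibition at 20 µM, scaled to each plate's controls, above about 33%, limit read from the data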
TPT1 inh confirm – Candida albicans TPT1 inhibitors, confirmation, biochemical, fluorescence polarization, triplicate; shares compounds with TPT1 inhibitor; recombinant caTPT1, RNase T1 coupled; inhibition, % at 5 µM; 2,400 tested, 74% active;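 active means inhibition above the primary screen limit, the mean inhibition of all tested compounds plus 3 SD, cut at about 25% in these data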
RNase T1 counter – RNase T1 inhibitors, counter-screen for TPT1 inhibitor project, biochemical, fluorescence polarization. inhibition, % at 5 µM. RNase T1 cleavage, 1536-well. 2,400 tested, 83% active. shares compounds with TPT1 inhibitor. AID 2153, 2009;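 active means inhibition above the solvent-only control well mean plus 3 SD, limit set per screening run, cut at about 23% in these data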;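 further: plate controls were DMSO wells with enzyme for no effect and wells without RNase T1 for full effect; inhibitors block cleavage so intact labeled substrate keeps polarization high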
Target sequence (P00651 whole entry, looked up): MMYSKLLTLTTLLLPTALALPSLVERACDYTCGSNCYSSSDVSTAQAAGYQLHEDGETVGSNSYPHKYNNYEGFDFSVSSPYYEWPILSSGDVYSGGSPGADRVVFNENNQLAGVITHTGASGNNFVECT
* = called active by the depositor.

For COC(=O)/C=C1/S/C(=N/N=C/c2ccco2)NC1=O the results were CSN deneddyl inh -3, SENP1 inh 7, HNF4A DNA FP 0, TPT1 inhibitor 1, SUMO HTRF inh 0 and Rpn11 inh inactive.
Screening C[C@@H]1c2ccccc2N2C[C@H](Cc3ccc(C(=O)c4ccccc4)cc3)C[C@@H]12 returned CSN deneddyl inh 1, SENP1 inh -2, HNF4A DNA FP -2 and Rpn11 inh inactive.
CCOC(=O)c1c(N)sc2c1CCN(CCc1ccccc1)C2 was read as CSN deneddyl inh 20, SENP1 inh -87, HNF4A DNA FP 23, TPT1 inhibitor 28*, SUMO HTRF inh 2, TPT1 inh confirm 16 and RNase T1 counter 24*.
`CN(C)Cc1n[nH]c(=O)c2ccccc12` gave CSN deneddyl inh -6, SENP1 inh 1, HNF4A DNA FP 1, TPT1 inhibitor 1, SUMO HTRF inh 6 and Rpn11 inh inactive.
`O=C(/C=C/c1ccccc1)NC(N1CCOCC1)C(Cl)(Cl)Cl` (stereo not given) gave CSN deneddyl inh -2, SENP1 inh -7, HNF4A DNA FP -1, TPT1 inhibitor 3, SUMO HTRF inh 0 and Rpn11 inh inactive.
COC(=O)c1ccc(C(=O)Nc2ccc(N)cc2N)cc1 was read as CSN deneddyl inh 13, SENP1 inh 56, HNF4A DNA FP 6, TPT1 inhibitor 108*, SUMO HTRF inh 30, TPT1 inh confirm 5 and RNase T1 counter 13.
O=C(c1csc2c1CCCCC2)N1CCN(c2ncccn2)CC1 was read as CSN deneddyl inh -7, SENP1 inh -2, HNF4A DNA FP -1, TPT1 inhibitor -2, SUMO HTRF inh 8 and Rpn11 inh inactive.
`COCCN(CC(=O)Nc1ccc(F)cc1)S(=O)(=O)c1ccc(S(=O)(=O)N2CCCC2)cc1` gave CSN deneddyl inh 3, SENP1 inh 3, HNF4A DNA FP 2, TPT1 inhibitor -2, SUMO HTRF inh 25 and Rpn11 inh inactive.
Screening COc1ccc(C2C(C#N)=C(N)SC(N)=C2C#N)cc1OC returned CSN deneddyl inh 37, SENP1 inh -21, HNF4A DNA FP 116, TPT1 inhibitor 103*, SUMO HTRF inh 0, TPT1 inh confirm 71* and RNase T1 counter 81*.
Screening O=C1CCCC2=C1C(c1ccc(O)c(O)c1)Nc1ccc3ncccc3c12 (stereo not given) returned CSN deneddyl inh 7, SENP1 inh -5, HNF4A DNA FP -10, TPT1 inhibitor -4, SUMO HTRF inh 29 and Rpn11 inh inactive.
`O=C(NN1CCOCC1)c1ccc(S(=O)(=O)N2CCCCC2)cc1` gave CSN deneddyl inh -8, SENP1 inh 0, HNF4A DNA FP 0, TPT1 inhibitor 2, SUMO HTRF inh -7 and Rpn11 inh inactive.
For CC1CC(=O)Nc2ccccc2N1S(=O)(=O)c1ccc(Cl)cc1 (stereo not given) the results were CSN deneddyl inh 5, SENP1 inh 2, HNF4A DNA FP 3, TPT1 inhibitor 74*, SUMO HTRF inh 17, Rpn11 inh inactive, TPT1 inh confirm 2 and RNase T1 counter 7.
For S=C(NCCN1CCOCC1)N/N=C/c1c2ccccc2cc2ccccc12 the results were CSN deneddyl inh 2, SENP1 inh -22, HNF4A DNA FP 46, TPT1 inhibitor 38*, SUMO HTRF inh 0, TPT1 inh confirm 46* and RNase T1 counter 58*.
Cc1nn(C)c(C)c1NC(=O)CCCSc1nc(-c2ccco2)cc(C(F)(F)F)n1 was read as CSN deneddyl inh -3, SENP1 inh -3, HNF4A DNA FP 1, TPT1 inhibitor 0, SUMO HTRF inh -7 and Rpn11 inh inactive.
For O=[N+]([O-])c1ccc(/C=N/n2c(CO)nc3ccccc32)s1 the results were CSN deneddyl inh 0, SENP1 inh 58, HNF4A DNA FP -9, TPT1 inhibitor -5, SUMO HTRF inh 20 and Rpn11 inh inactive.
For COc1cc(C(=O)NCCc2ccc3c(c2)OCCO3)ccc1OCC(=O)N1CCOCC1 the results were CSN deneddyl inh 5, SENP1 inh -6, HNF4A DNA FP 2, TPT1 inhibitor 5, SUMO HTRF inh -11 and Rpn11 inh inactive.
Screening CN(C)/C=C/C(=O)c1ccc(N2CCN(c3ncc(C(F)(F)F)cc3Cl)CC2)cc1 returned CSN deneddyl inh -1, SENP1 inh -23, HNF4A DNA FP 2, TPT1 inhibitor 80*, SUMO HTRF inh 18, Rpn11 inh inactive, TPT1 inh confirm 15 and RNase T1 counter 19.
For Cc1ccc(NC(=O)CN2C(=O)N/C(=C/c3ccc(C)o3)C2=O)cc1 the results were CSN deneddyl inh 1, SENP1 inh -18, HNF4A DNA FP 6, TPT1 inhibitor 4, SUMO HTRF inh 12 and Rpn11 inh inactive.
`O=C(Cc1ccccc1)Nc1ccc(N2CCCC2)cc1` gave CSN deneddyl inh 11, SENP1 inh -6, HNF4A DNA FP 8, TPT1 inhibitor 36*, SUMO HTRF inh 23, Rpn11 inh inactive, TPT1 inh confirm 19 and RNase T1 counter 26*.
For O=C(c1ccc(N2CCCC2=O)cc1)N1CCOCC1 the results were CSN deneddyl inh -1, SENP1 inh -1, HNF4A DNA FP 0, TPT1 inhibitor 65*, SUMO HTRF inh -8, Rpn11 inh inactive, TPT1 inh confirm 5 and RNase T1 counter 6.
Screening Cc1ccc(C2C3CSCC=C3C(C#N)=C(N)C2(C#N)C#N)cc1 (stereo not given) returned CSN deneddyl inh 9, SENP1 inh -23, HNF4A DNA FP 17, TPT1 inhibitor 27*, SUMO HTRF inh -4, Rpn11 inh inactive, TPT1 inh confirm 19 and RNase T1 counter 29*.
